From ChEMBL document CHEMBL1125626, “Synthesis and structure-activity relationship of new cephalosporins with amino heterocycles at C-7. Dependence of the antibacterial spectrum and beta-lactamase stability on the pKa of the C-7 heterocycle” (1991)
In brackets after ≈: the same amount, converted by molar mass.

What was measured:
Proteus mirabilis [1] = assay: Minimum inhibitory concentration against Proteus mirabilis A18 (inoculum, 10e5 cfu per spot); type: functional
Summary of the method: (§1)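 MIC in µg/mL, determined in Jewell and Permain growth medium with spot inoculation at 10^5 cfu per spot.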

Pseudomonas aeruginosa [2] = assay: Minimum inhibitory concentration against Pseudomonas aeruginosa A21 (inoculum, 10e5 cfu per spot); type: functional; summary of the method: as §1
Staphylococcus aureus [3] = assay: (§2) Minimum inhibitory concentration against Staphylococcus aureus A5(inoculum, 10e5 cfu per spot); type: functional; summary of the method: as §1
Serratia marcescens [4] = assay: Minimum inhibitory concentration against Serratia marcescens A16 (inoculum, 10e5 cfu per spot); type: functional; summary of the method: as §1
Streptococcus pyogenes = assay: Minimum inhibitory concentration against Streptococcus pyogenes (inoculum, 10e5 cfu per spot) A1; type: functional; summary of the method: as §1
Enterobacter cloacae [5] = assay: Minimum inhibitory concentration against Enterobacter cloacae A13(inoculum, 10e2 cfu per spot)
Escherichia coli [6] = assay: Minimum inhibitory concentration against Escherichia coli A8 (inoculum, 10e5 cfu per spot); type: functional; summary of the method: as §1
[7] = as §2; type: functional; summary of the method: as §1
Staphylococcus aureus [8] = assay: Minimum inhibitory concentration against Staphylococcus aureus A6 (inoculum, 10e5 cfu per spot); type: functional; summary of the method: as §1
Enterobacter cloacae [9] = assay: Minimum inhibitory concentration against Enterobacter cloacae A13(inoculum, 10e5 cfu per spot); type: functional; settings: in the assay text read “10e2 cfu per spot” for “10e5 cfu per spot”
Staphylococcus aureus [10] = assay: as §2; type: functional; settings: in the assay text read “10e2 cfu per spot” for “10e5 cfu per spot”
Proteus vulgaris [11] = assay: Minimum inhibitory concentration against Proteus vulgaris Pv9 (inoculum, 10e5 cfu per spot)
Klebsiella pneumoniae [12] = assay: Minimum inhibitory concentration against Klebsiella pneumoniae A24 (inoculum, 10e5 cfu per spot); type: functional; summary of the method: as §1
Escherichia coli [13] = assay: Minimum inhibitory concentration against Escherichia coli X4 (inoculum, 10e4 cfu per spot)
Escherichia coli [14] = assay: Minimum inhibitory concentration against Escherichia coli TEM X3 (inoculum, 10e4 cfu per spot)(TEM I type lactamase producer)
Enterobacter cloacae [15] = assay: Minimum inhibitory concentration against Enterobacter cloacae P99 (inoculum, 10e4 cfu per spot)(type I lactamase producer); type: functional
Summary of the method: (§3)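 MIC in µg/mL, determined in Jewell and Permain growth medium with spot inoculation at 10^4 cfu per spot. P99 is described as a constitutive type I lactamase producer.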

Proteus mirabilis [16] = assay: Minimum inhibitory concentration against Proteus mirabilis A18(inoculum, 10e5 cfu per spot); type: functional; summary of the method: as §1
Escherichia coli [17] = assay: Minimum inhibitory concentration against Escherichia coli DC2 (inoculum, 10e4 cfu per spot); type: functional; summary of the method: as §3
Enterobacter cloacae [18] = assay: Minimum inhibitory concentration against Enterobacter cloacae A13 (inoculum, 10e5 cfu per spot); type: functional; summary of the method: as §1
Klebsiella aerogenes [19] = assay: Minimum inhibitory concentration against Klebsiella aerogenes X5L (inoculum, 10e4 cfu per spot); type: functional; summary of the method: as §3
Enterobacter cloacae [20] = assay: Minimum inhibitory concentration against Enterobacter cloacae P99 (inoculum, 10e4 cfu per spot); type: functional; summary of the method: as §3
Escherichia coli [21] = assay: Minimum inhibitory concentration against Escherichia coli DCO (inoculum, 10e4 cfu per spot); type: functional; summary of the method: as §3
Staphylococcus aureus [22] = assay: Minimum inhibitory concentration against Staphylococcus aureus A4 (inoculum, 10e5 cfu per spot); type: functional; summary of the method: as §1
Klebsiella aerogenes [23] = assay: Minimum inhibitory concentration against Klebsiella aerogenes X6 (inoculum, 10e4 cfu per spot); type: functional; summary of the method: as §3
Serratia marcescens [24] = assay: Minimum inhibitory concentration against Serratia marcescens A16(inoculum, 10e5 cfu per spot). Parentheses value indicate inoculum, 10e2 cfu per spot; type: functional
Summary of the method: (§4)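 MIC in µg/mL in Jewell and Permain growth medium. Each strain was spot-inoculated at 10^5 cfu per spot; the bracketed values come from a 10^2 cfu per spot inoculum.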

Enterobacter cloacae [25] = assay: Minimum inhibitory concentration against Enterobacter cloacae A13(inoculum, 10e5 cfu per spot). Parentheses value indicate inoculum, 10e2 cfu per spot; type: functional; summary of the method: as §4
Staphylococcus aureus [26] = assay: Minimum inhibitory concentration against Staphylococcus aureus A6(inoculum, 10e5 cfu per spot). Parentheses value indicate inoculum, 10e2 cfu per spot; type: functional; summary of the method: as §4
Klebsiella pneumoniae [27] = assay: Minimum inhibitory concentration against Klebsiella pneumoniae A24(inoculum, 10e5 cfu per spot). Parentheses value indicate inoculum, 10e2 cfu per spot; type: functional; summary of the method: as §4
Pseudomonas aeruginosa [28] = assay: Minimum inhibitory concentration against Pseudomonas aeruginosa A21(inoculum, 10e5 cfu per spot). Parentheses value indicate inoculum, 10e2 cfu per spot; type: functional; summary of the method: as §4
Escherichia coli [29] = assay: Minimum inhibitory concentration against Escherichia coli A8(inoculum, 10e5 cfu per spot). Parentheses value indicate inoculum, 10e2 cfu per spot; type: functional; summary of the method: as §4
Staphylococcus aureus [30] = assay: Minimum inhibitory concentration against Staphylococcus aureus A4(inoculum, 10e5 cfu per spot). Parentheses value indicate inoculum, 10e2 cfu per spot; type: functional; summary of the method: as §4
Proteus vulgaris [31] = assay: Minimum inhibitory concentration against Proteus vulgaris Pv9(inoculum, 10e5 cfu per spot). Parentheses value indicate inoculum, 10e2 cfu per spot
Proteus mirabilis [32] = assay: Minimum inhibitory concentration against Proteus mirabilis A18(inoculum, 10e5 cfu per spot). Parentheses value indicate inoculum, 10e2 cfu per spot; type: functional; summary of the method: as §4

SMILES	MIC (Proteus mirabilis [1])	MIC (Pseudomonas aeruginosa [2])	MIC (Serratia marcescens [4])	MIC (Streptococcus pyogenes)	MIC (Enterobacter cloacae [5])	MIC (Escherichia coli [6])	MIC (Staphylococcus aureus [8])	MIC (Enterobacter cloacae [9])	MIC (Staphylococcus aureus [10])	MIC (Escherichia coli [13])	MIC (Escherichia coli [14])	MIC (Enterobacter cloacae [15])	MIC (Escherichia coli [17])	MIC (Klebsiella aerogenes [19])	MIC (Enterobacter cloacae [20])	MIC (Escherichia coli [21])	MIC (Klebsiella aerogenes [23])	other results
CC1=C(C(=O)OC(c2ccccc2)c2ccccc2)N2C(=O)[C@@H](Nc3nc4ccccc4[nH]3)C2SC1 (some centres not stated)	8 µg/mL (≈ 16.1 µM)	> 1000 µg/mL	200 µg/mL (≈ 403 µM)	40 µg/mL (≈ 80.5 µM)	–	8 µg/mL (≈ 16.1 µM)	40 µg/mL (≈ 80.5 µM)	8 µg/mL (≈ 16.1 µM)	–	–	–	–	–	–	–	–	–	MIC [7]: 8 µg/mL (≈ 16.1 µM)
CC(=O)OCC1=C(C(=O)OC(c2ccccc2)c2ccccc2)N2C(=O)[C@@H](Nc3nc4cc(C)ccc4[nH]3)C2SC1 (some centres not stated)	–	> 256 µg/mL	128 µg/mL (≈ 225 µM)	1 µg/mL (≈ 1.76 µM)	–	2 µg/mL (≈ 3.52 µM)	2 µg/mL (≈ 3.52 µM)	–	–	1 µg/mL (≈ 1.76 µM)	4 µg/mL (≈ 7.03 µM)	256 µg/mL (≈ 450 µM)	0.06 µg/mL (≈ 0.106 µM)	128 µg/mL (≈ 225 µM)	2 µg/mL (≈ 3.52 µM)	1 µg/mL (≈ 1.76 µM)	4 µg/mL (≈ 7.03 µM)	MIC (Proteus vulgaris [11]): 256 µg/mL (≈ 450 µM); MIC (Klebsiella pneumoniae [12]): 4 µg/mL (≈ 7.03 µM); MIC (Proteus mirabilis [16]): 4 µg/mL (≈ 7.03 µM); MIC (Enterobacter cloacae [18]): 256 µg/mL (≈ 450 µM); MIC (Staphylococcus aureus [22]): 16 µg/mL (≈ 28.1 µM)
CC1=C(C(=O)OC(c2ccccc2)c2ccccc2)N2C(=O)[C@@H](NC3=NC4CC4N3)C2SC1 (some centres not stated)	–	–	–	128 µg/mL (≈ 278 µM)	–	–	–	–	–	1 µg/mL (≈ 2.17 µM)	1 µg/mL (≈ 2.17 µM)	2 µg/mL (≈ 4.34 µM)	0.5 µg/mL (≈ 1.09 µM)	2 µg/mL (≈ 4.34 µM)	1 µg/mL (≈ 2.17 µM)	1 µg/mL (≈ 2.17 µM)	2 µg/mL (≈ 4.34 µM)	MIC (Serratia marcescens [24]): 4 µg/mL (≈ 8.69 µM); MIC (Enterobacter cloacae [25]): 4 µg/mL (≈ 8.69 µM); MIC (Staphylococcus aureus [26]): > 256 µg/mL; MIC (Klebsiella pneumoniae [27]): 1 µg/mL (≈ 2.17 µM); MIC (Pseudomonas aeruginosa [28]): 256 µg/mL (≈ 556 µM); MIC (Escherichia coli [29]): 2 µg/mL (≈ 4.34 µM); MIC (Staphylococcus aureus [30]): > 256 µg/mL; MIC (Proteus vulgaris [31]): > 256 µg/mL; MIC (Proteus mirabilis [32]): > 256 µg/mL

Further lines, with some results ahead:

MIC (Proteus mirabilis [1])	MIC (Pseudomonas aeruginosa [2])	MIC (Serratia marcescens [4])	MIC (Streptococcus pyogenes)	MIC (Enterobacter cloacae [5])	MIC (Escherichia coli [6])	MIC (Staphylococcus aureus [8])	MIC (Enterobacter cloacae [9])	MIC (Staphylococcus aureus [10])	MIC (Escherichia coli [13])	MIC (Escherichia coli [14])	MIC (Enterobacter cloacae [15])	MIC (Escherichia coli [17])	MIC (Klebsiella aerogenes [19])	MIC (Enterobacter cloacae [20])	MIC (Escherichia coli [21])	MIC (Klebsiella aerogenes [23])	SMILES	other results
1000 µg/mL (≈ 1950 µM)	> 1000 µg/mL	> 1000 µg/mL	40 µg/mL (≈ 77.9 µM)	> 1000 µg/mL	> 1000 µg/mL	–	–	–	–	–	–	–	–	–	–	–	CC1=C(C(=O)OC(c2ccccc2)c2ccccc2)N2C(=O)[C@@H](Nc3nc4ccccc4s3)C2SC1 (some centres not stated)	MIC (Staphylococcus aureus [3]): 1 µg/mL (≈ 1.95 µM)
200 µg/mL (≈ 350 µM)	> 1000 µg/mL	1000 µg/mL (≈ 1750 µM)	1 µg/mL (≈ 1.75 µM)	–	200 µg/mL (≈ 350 µM)	0.5 µg/mL (≈ 0.875 µM)	200 µg/mL (≈ 350 µM)	0.5 µg/mL (≈ 0.875 µM)	–	–	–	–	–	–	–	–	CC(=O)OCC1=C(C(=O)OC(c2ccccc2)c2ccccc2)N2C(=O)[C@@H](Nc3nc4ccccc4s3)C2SC1 (some centres not stated)	–
1000 µg/mL (≈ 2010 µM)	> 1000 µg/mL	> 1000 µg/mL	200 µg/mL (≈ 402 µM)	1000 µg/mL (≈ 2010 µM)	> 1000 µg/mL	8 µg/mL (≈ 16.1 µM)	–	8 µg/mL (≈ 16.1 µM)	–	–	–	–	–	–	–	–	CC1=C(C(=O)OC(c2ccccc2)c2ccccc2)N2C(=O)[C@@H](Nc3nc4ccccc4o3)C2SC1 (some centres not stated)	–
